Rad51 HR inh: blocks human Rad51 in homologous recombination | actives 0.085% (n = 200,000) | inhibition, % at 10 µM | AID 1385 | Q06609 | hRad51 DNA strand exchange, fluorescence dequenching;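 active means inhibition above 40% at the single screening dose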;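 further: 0% = DMSO control wells and 100% = blanks with heterologous ssDNA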
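Assay system: Human Rad51 nucleoprotein filaments preassembled on unlabelled ssDNA | Reagent: Donor/quencher-labelled 47-bp dsDNA substrate | Doses: One concentration, 10 µM final | Times: 37 °C 15-min filament assembly, 30-min compound preincubation, 15-min exchange | Technique: Fluorescein emission 520 nm, excitation 485 nm | Benchmarks: Plate control and blank wells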
ROMK mod: modulators of human ROMK potassium channel | P48048 | Tet-inducible ROMK, thallium flux fluorescence; actives lie on both sides | B-score at 10 µM | actives 2% (n = 130,000) | AID 1918;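 active means signal ratio slope over the read window, or its plate-corrected B-score, at least 3 SD from the plate mean, either direction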;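 further: B-score of the F/F0 ratio slope over 7 to 12 s after thallium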
Target sequence (P48048 whole entry, looked up): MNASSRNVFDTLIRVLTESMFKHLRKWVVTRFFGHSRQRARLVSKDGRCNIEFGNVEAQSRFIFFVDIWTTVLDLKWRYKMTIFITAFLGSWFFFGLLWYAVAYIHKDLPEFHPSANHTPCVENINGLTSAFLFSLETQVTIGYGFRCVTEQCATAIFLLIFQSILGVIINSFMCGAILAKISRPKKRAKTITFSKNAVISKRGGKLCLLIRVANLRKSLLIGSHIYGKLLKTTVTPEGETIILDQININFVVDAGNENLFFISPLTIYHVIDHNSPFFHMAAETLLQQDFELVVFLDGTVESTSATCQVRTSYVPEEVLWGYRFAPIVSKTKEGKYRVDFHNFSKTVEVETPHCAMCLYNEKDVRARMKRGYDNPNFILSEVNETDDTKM
KCC2 mod: modulates chloride dependent transport by human KCC2; actives 2.2% (n = 190,000); AID 1456; B-score of Tl+ flux slope (higher = more flux/activation; lower = inhibition) at 10 µM; KCC2 cells, thallium flux FluoZin-2 fluorescence; Q9H2X9;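 active means thallium flux slope and its plate-corrected score both differing from the plate sample mean at a set confidence after two filtering rounds, in either direction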;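 further: slope of fluorescence scaled to starting intensity during 10 to 20 s after thallium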
PKD1 kinase inh: inhibitors of human PKD1 kinase; actives 0.056% (n = 200,000); PKD1 kinase fluorescence polarization assay; inhibition, % (test concentration not listed); in the data active means inhibition above about 50%
KCC2 sec1: KCC2 (human) modulation, secondary assay | HEK293-KCC2, thallium flux, FluoZin2 fluorescence; stronger effect = higher value | actives 15% (n = 3,700) | shares compounds with KCC2 mod | normalised thallium flux (F/F0 slope) at 10 µM;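 active means thallium flux slope above the same plate's solvent-only control mean plus 3 SD; inconclusive means the two replicate wells disagree; inactive means no significant difference from solvent-only control wells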
KCC2 bumet counter: thallium flux persisting under bumetanide in KCC2 cells, counter-screen secondary assay; HEK293-KCC2 + bumetanide/ouabain, thallium flux FluoZin2; stronger effect = higher value; actives 49% (n = 3,700); shares compounds with KCC2 mod; normalized thallium flux at 10 µM;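 active means thallium entry rate above the same plate's blocked-transporter control wells by more than 3 SD; inconclusive means the two repeat wells disagree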;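 further: raw slope of fluorescence over initial fluorescence between 10 and 20 s after thallium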
KCC2 secondary2: KCC2 (human) modulation, second secondary assay; actives 23% (n = 3,700); shares compounds with KCC2 mod; normalized thallium flux at 10 µM; HEK293-KCC2, thallium flux FluoZin2 fluorescence; actives lie on both sides; F/F0 rise rate, 10–20 s post-thallium;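 active means thallium flux slope more than 3 SD above or below the plate's solvent-only control mean, mostly below; inconclusive means the two repeat wells disagreed; inactive means no significant shift from solvent-only controls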;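 further: raw slope with 0.1% DMSO as baseline and bumetanide as block control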
HEK counter1: parental HEK flux effect, counter-screen | shares compounds with KCC2 mod | HEK293 parental cells, thallium flux FluoZin2, ouabain; baseline-ratio fluorescence slope, 10–20 s after thallium | thallium flux rate (normalised fluorescence) at 10 µM | actives 46% (n = 3,700);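 active means thallium flux rate significantly above the same plate's solvent-only control wells, beyond their mean plus 3 SD; inconclusive means the two replicate wells gave conflicting results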
KCC2 ouabain: KCC2 (human) modulation, ouabain retest; shares compounds with KCC2 mod; HEK293-KCC2, thallium flux FluoZin2 fluorescence; bidirectional: low = inhibitor, high = activator; raw Tl+ flux slope (below DMSO = inhibition, above = activation) at 10 µM; actives 48% (n = 3,700); AID 1717;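 active means thallium flux slope beyond 3 SD from same-plate DMSO control mean in most replicates, usually higher, sometimes lower; inconclusive means repeat tests gave conflicting results; inactive means no significant difference from controls in most replicates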;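 further: slope of initial-normalized fluorescence between seconds 10 and 20 after thallium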
HEK293 Tl flux2: counter-screen for KCC2 modulators: effect in parental HEK293 cells; shares compounds with KCC2 mod; thallium flux FluoZin-2 fluorescence slope; thallium flux slope at 10 µM; actives 33% (n = 3,700); AID 1718;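 active means thallium flux slope above the same plate's solvent-control mean plus 3 SD in both duplicate wells; inconclusive means duplicate wells that disagreed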;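 further: run without ouabain in cells lacking the KCC2 cotransporter; slope of fluorescence scaled to its starting value between 10 and 20 s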
Numbers without * were called inactive; ? = inconclusive; · = no result shown. Compounds with a hit are over-represented: about 3% of the library has one in this group of screens.

SMILES	Rad51 HR inh	ROMK mod	KCC2 mod	PKD1 kinase inh	KCC2 sec1	KCC2 bumet counter	KCC2 secondary2	HEK counter1	KCC2 ouabain	HEK293 Tl flux2
C/C(=N\NC(=O)c1cc(-c2cccs2)nc2ccccc12)c1ccccn1	8.3	0.767	16.8*	4.9	0.0149*	0.0436*	0.036	0.0604*	0.0446*	?
CC(C)c1ccc(OCC(=O)NNC(=O)c2cnccn2)cc1	13.2	·	5.71*	·	0.00764	0.0109*	0.0333	0.0118*	0.0241*	0.0154*
CCc1cc2c(SCc3nc4sc(C(C)=O)c(C)c4c(=O)[nH]3)ncnc2s1	·	·	43*	·	?	0.0555*	0.0523*	0.0432*	0.0529*	0.0404*
COc1ccccc1NC(=O)Cn1c2ccccc2c2nc3n(c(=O)c21)CCS3	-30.7	-0.688	-1.06	5.3	·	·	·	·	·	·
COc1ccc(Oc2ccccc2/C=C/C(=O)O)cc1	2.7	·	0.278	-9.8	·	·	·	·	·	·
C/C(N)=C(/C#N)C(=O)COC(=O)[C@@H](NC(=O)c1ccccc1Cl)C(C)C	-5.7	-0.242	0.526	-5.1	·	·	·	·	·	·
Fc1cccc(C2NC(=S)NC3=C2N2CCC3CC2)c1 (stereo not drawn)	-9.3	·	-0.383	-5.8	·	·	·	·	·	·
Cn1c(-c2ccc3c(c2)OCO3)cnc1NC(=O)CCC(=O)NCCc1ccccc1	-1.6	·	-3.66*	0.4	0.0077	0.00659	0.0296	0.00779	0.0185	?
O=C(Nc1ccccc1NC(=O)c1csnn1)c1csnn1	-23.1	-0.0571	-1.09	1.8	·	·	·	·	·	·
Cc1cc(SCC(=O)N(C)CC(=O)Nc2ccc(F)cc2)nc2ccccc12	-12.0	·	-0.969	-8.7	·	·	·	·	·	·
NC(=O)/C(=C/c1cccnc1)NC(=O)c1ccccc1	·	·	0.364	·	·	·	·	·	·	·
CCOc1ccc(N2C(=O)C3C(c4ccc(O)cc4)NC(CCSC)(C(=O)OC)C3C2=O)cc1 (stereo not drawn)	-2.2	0	0.0155	-9.5	·	·	·	·	·	·
COc1ccc(NC(=O)c2cccnc2N2CCCC2)cc1	-4.8	2	·	1.4	?	0.00497	0.0314	0.00798	0.0193	0.0108
Cc1cc(-c2n[nH]c(=S)n2/N=C/C(Cl)=C/c2ccccc2)n[nH]1	7.5	·	4.88*	4.5	0.00932	0.0131*	0.0365	?	0.0197	0.0109
Cc1cc(C(=O)NC(=S)Nc2ccccc2N2CCOCC2)ccc1[N+](=O)[O-]	-2.1	0.195	5.37*	-2.8	0.00908	0.00996*	0.0304	?	?	?
CN=c1scc(-c2ccc(F)cc2)n1/N=C/c1ccc(O)c(O)c1	5.9	0.632	-4.19*	-9.4	0.00478	0.00508	0.0231*	0.00688	0.0147*	?
O=C(NNc1nc(-c2ccccc2)cs1)c1ccco1	0.9	0.0566	-6.16*	6.6	?	?	0.019*	?	0.0123*	0.0104
CCn1cc(Br)c(C(=O)NC(=S)Nc2ccc(C(=O)OC)cc2)n1	·	1.22	6.17*	2.5	0.011	0.0181*	0.0336	0.0133*	0.0263	0.0123*
Cc1cccc(C(=O)NC(=S)Nc2ccccc2C(=O)O)c1	·	-0.819	-0.0869	3.7	·	·	·	·	·	·
CCCOc1ccc(C2C(=O)N(C3CCCCC3)CC(=O)N2CCCOCC)cc1OC (stereo not drawn)	·	·	·	3.8	0.0155	0.00453	0.0271	0.00775	0.0153	0.0103
O=C(/C=C/c1ccccc1)Nc1scc(-c2ccccc2)c1C(=O)O	-7.3	0.252	-7.05*	-5.2	0.00916	?	0.0265*	0.00796	0.0135*	0.0108
CS(=O)(=O)c1ccc2nc(NC(=O)c3ccco3)sc2c1	2.4	·	1.2	-2.6	·	·	·	·	·	·
Cc1ccc(C)n1-c1ccc(-c2ccnc(N)n2)cc1	-33.5	0.748	1.82	0.9	·	·	·	·	·	·
